Active and inactive are the calls of the source. The calls are words filed in the database; no cut-off is given here.
Tests used:
Integrin alpha-V/beta-6 = Integrin alpha-V/beta-6 (Homo sapiens, UniProt P06756+P18564); experiment: Inhibition of human recombinant integrin alphavbeta6 incubated for 1 hr by ELISA assay; format: protein-complex assay
Human alphaherpesvirus 1 [1] = experiment: Antiviral activity against HSV-1 K26GFP infected in J cells expressing nectin1 plus alphavbeta6/alphavbeta8 integrin assessed as alphavbeta6/alphavbeta8 receptor internalization at 700 uM incubated for 1 hrs followed by viral infection by flow cytometry assay; format: functional, organism-based
Summary of the method: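 Transfected J cells expressed nectin1 plus both αvβ6 and αvβ8 (48 h post-transfection) and were treated with 700 μM peptide for 1 h at 37 °C. Surface β6 and β8 were stained for 1 h at 4 °C with APC-conjugated mAbs outside the RGD-binding site. Nectin1 was stained with R1.302 plus APC secondary. Read-out was flow cytometry APC MFI of gated cells, ≥10 000 events; triplicates ± SD.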

Human alphaherpesvirus 1 [2] = experiment: Antiviral activity against HSV-1 R8102 infected in HEK293T cells assessed as inhibition of viral replication using ONPG as substrate incubated for 1 hrs followed by viral infection measured after 90 mins by microplate reader analysis; format: functional, organism-based; settings: dose <= 1000.0 µM, DDE = dose-dependent effect
Summary of the method: (§1)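 Peptides were dissolved at 10 mM (stock) in serum-free DMEM and neutralized with Tris-HCl. 293T cells (low endogenous αvβ6/αvβ8) were pretreated with increasing peptide concentrations for 1 h at 37 °C. Cells were then infected with lacZ-reporter R8102 at MOI 5 PFU/cell for 90 min at 37 °C with peptide. After rinsing, cells were incubated 8 h without peptide. Infection was read as β-galactosidase activity with ONPG; triplicate, SD.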

Human alphaherpesvirus 1 [3] = experiment: Antiviral activity against HSV-1 K26GFP infected in J cells expressing nectin1 plus alphavbeta6 integrin at 700 uM incubated for 48 hrs followed by viral infection measured after 16 hrs by fluorescent microscopy; format: functional, organism-based; settings: time 64.0 hrs
Summary of the method: (§2)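 J cells were transfected with nectin1 (75 ng DNA/24 well) plus αv+β6, αv+β8, or both integrin plasmids (300 ng each). Total DNA was made up to 675 ng with Erb-2 plasmid. At 48 h, cells got 700 μM peptide for 1 h at 37 °C, then K26GFP at 1 PFU/cell for 90 min with peptide. Acid wash (pH 3), then 16 h without peptide. EGFP was read by fluorescence microscopy and flow cytometry MFI (≥10 000 events); triplicates ± SD.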

Human alphaherpesvirus 1 [4] = experiment: Antiviral activity against HSV-1 K26GFP infected in J cells expressing nectin1 plus alphavbeta8 integrin at 700 uM incubated for 48 hrs followed by viral infection measured after 16 hrs by fluorescent microscopy; format: functional, organism-based; settings: time 64.0 hrs; summary of the method: as §2
Human alphaherpesvirus 1 [5] = experiment: Inhibition of HSV-1 soluble gH binding to alphavbeta6/alphavbeta8 integrin expressed in […] J cells at 700 uM incubated for 1 hr by flow cytometry assay; format: cell-based
Summary of the method: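 J cells were transfected with nectin1 plus αvβ6 and αvβ8 and, 48 h later, exposed to 700 μM peptide for 1 h at 37 °C. They were then incubated for 1 h at 4 °C with 2 μM One-STrEP-tagged soluble gH in DMEM/5% FBS/30 mM HEPES. Soluble gB served as the control protein. Binding was detected with PE-Strep-Tactin (1 h, 4 °C) as flow cytometry MFI (≥10 000 events); triplicates ± SD.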

Human alphaherpesvirus 1 [6] = experiment: Antiviral activity against HSV-1 K26GFP infected in J cells expressing nectin1 plus alphavbeta6/alphavbeta8 integrin at 700 uM incubated for 48 hrs followed by viral infection measured after 16 hrs by fluorescent microscopy; format: functional, organism-based; settings: time 64.0 hrs; summary of the method: as §2
Human alphaherpesvirus 1 [7] = experiment: Antiviral activity against HSV-1 R8102 infected in HEK293T cells assessed as inhibition of viral replication at 500 to 1000 uM using ONPG as substrate incubated for 1 hrs followed by viral infection measured after 90 mins by microplate reader analysis relative to control; format: functional; parameters: scale not given: the % may be the effect or the level left; settings: dose 500-1000 µM; summary of the method: as §1

Chain of Integrin alpha-V/beta-6 (P06756 31-889 limits assumed): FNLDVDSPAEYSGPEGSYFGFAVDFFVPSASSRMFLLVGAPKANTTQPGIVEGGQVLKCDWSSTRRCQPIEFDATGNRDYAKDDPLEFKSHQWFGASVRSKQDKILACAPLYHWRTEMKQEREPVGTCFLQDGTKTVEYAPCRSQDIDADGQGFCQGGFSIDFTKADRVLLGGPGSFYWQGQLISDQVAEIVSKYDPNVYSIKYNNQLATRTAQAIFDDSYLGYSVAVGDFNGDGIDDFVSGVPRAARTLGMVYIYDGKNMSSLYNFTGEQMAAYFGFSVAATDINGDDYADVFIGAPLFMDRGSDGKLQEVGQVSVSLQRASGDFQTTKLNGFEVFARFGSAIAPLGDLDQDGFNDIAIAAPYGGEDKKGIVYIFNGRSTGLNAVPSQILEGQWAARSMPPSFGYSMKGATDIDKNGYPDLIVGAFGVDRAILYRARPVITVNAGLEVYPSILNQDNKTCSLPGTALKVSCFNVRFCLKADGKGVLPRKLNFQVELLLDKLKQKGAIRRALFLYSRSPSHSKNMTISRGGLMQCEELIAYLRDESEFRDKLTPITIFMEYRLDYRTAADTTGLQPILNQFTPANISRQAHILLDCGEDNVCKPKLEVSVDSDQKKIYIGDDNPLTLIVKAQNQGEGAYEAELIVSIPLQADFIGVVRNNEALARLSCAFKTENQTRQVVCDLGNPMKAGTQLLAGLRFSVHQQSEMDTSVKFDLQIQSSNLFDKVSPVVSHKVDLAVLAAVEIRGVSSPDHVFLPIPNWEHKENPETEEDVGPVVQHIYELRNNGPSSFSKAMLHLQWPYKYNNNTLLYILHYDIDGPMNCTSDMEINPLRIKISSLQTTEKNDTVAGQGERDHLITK
Chain of Integrin alpha-V/beta-6 (P06756 891-1048 limits assumed): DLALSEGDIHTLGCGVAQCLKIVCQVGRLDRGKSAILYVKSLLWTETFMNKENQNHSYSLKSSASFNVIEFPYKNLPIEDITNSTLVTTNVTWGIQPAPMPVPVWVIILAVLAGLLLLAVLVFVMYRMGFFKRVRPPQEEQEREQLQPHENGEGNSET
Chain of Integrin alpha-V/beta-6 (P18564 22-788 limits assumed): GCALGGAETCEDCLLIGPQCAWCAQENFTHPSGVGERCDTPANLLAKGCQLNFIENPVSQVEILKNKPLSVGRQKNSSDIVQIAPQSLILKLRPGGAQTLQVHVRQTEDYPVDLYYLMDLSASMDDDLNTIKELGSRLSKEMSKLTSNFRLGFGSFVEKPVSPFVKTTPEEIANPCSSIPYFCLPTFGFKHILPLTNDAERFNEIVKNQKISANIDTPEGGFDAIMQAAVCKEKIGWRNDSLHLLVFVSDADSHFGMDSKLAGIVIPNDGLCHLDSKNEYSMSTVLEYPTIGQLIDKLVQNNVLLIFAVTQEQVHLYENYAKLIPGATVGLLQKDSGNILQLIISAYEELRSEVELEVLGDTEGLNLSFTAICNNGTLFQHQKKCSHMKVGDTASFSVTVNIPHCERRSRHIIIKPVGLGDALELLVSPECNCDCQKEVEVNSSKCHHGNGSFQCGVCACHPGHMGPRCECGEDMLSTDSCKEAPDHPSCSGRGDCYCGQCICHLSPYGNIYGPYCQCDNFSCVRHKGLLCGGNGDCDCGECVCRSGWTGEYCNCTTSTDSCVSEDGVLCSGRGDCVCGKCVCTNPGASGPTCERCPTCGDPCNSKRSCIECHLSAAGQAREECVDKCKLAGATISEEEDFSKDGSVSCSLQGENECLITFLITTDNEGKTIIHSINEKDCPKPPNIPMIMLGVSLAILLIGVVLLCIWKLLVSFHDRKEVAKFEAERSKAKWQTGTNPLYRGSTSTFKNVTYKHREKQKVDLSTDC

Question: For `CN1C(=O)CNC(=O)[C@H](CCCNC(=N)N)NC(=O)CC[C@@H](C(N)=O)NC(=O)[C@H](C2CCCCC2)NC(=O)[C@@H]1CC(=O)O`, which IC50 (Integrin alpha-V/beta-6) is on record?
Answer: > 5000 nM

Question: For `CN1C(=O)[C@H](C2CCCCC2)NC(=O)[C@H](CC(=O)O)NC(=O)CNC(=O)[C@H](CCCNC(=N)N)NC(=O)CC[C@H]1C(N)=O`, which Activity (Human alphaherpesvirus 1 [1]) is on record?
Answer: Active

Question: And the Activity (Human alphaherpesvirus 1 [2])?
Answer: Dde

Question: What about the Activity (Human alphaherpesvirus 1 [3]) of the same molecule?
Answer: Active

Question: What about the Activity (Human alphaherpesvirus 1 [4]) of the same molecule?
Answer: Active

Question: What about the inhibition (Human alphaherpesvirus 1 [5]) of the same molecule?
Answer: Active

Question: And the Activity (Human alphaherpesvirus 1 [6])?
Answer: Active

Question: What about the Activity (Human alphaherpesvirus 1 [7]) of the same molecule?
Answer: 70%

Question: `N=C(N)NCCC[C@@H]1NC(=O)CC[C@@H](C(N)=O)NC(=O)[C@H](C2CCCCC2)NC(=O)[C@H](CC(=O)O)NC(=O)CNC1=O` was tested. Which Activity (Human alphaherpesvirus 1 [2]) did it give?
Answer: Dde

Question: And the Activity (Human alphaherpesvirus 1 [3])?
Answer: Active

Question: For `CC(C)C[C@H](NC(=O)[C@H](CO)NC(=O)[C@H](CC(=O)O)NC(=O)[C@H](CC(C)C)NC(=O)[C@H](CC(=O)O)NC(=O)[C@@H](NC(=O)[C@@H](N)CCCNC(=N)N)[C@@H](C)O)C(=O)N[C@@H](CCCNC(=N)N)C(=O)N[C@H](C(=O)O)[C@@H](C)O`, which IC50 (Integrin alpha-V/beta-6) is on record?
Answer: 38 nM

Source: ChEMBL document CHEMBL5214901 (J Med Chem, 2021)
